From ChEMBL document CHEMBL1156913, “Design and synthesis of anti-breast cancer agents from 4-piperazinylquinoline: a hybrid pharmacophore approach” (Bioorg Med Chem, 2010)
The source made the active and inactive calls. The rule behind the calls is not given here.

Experiments:
[1] = Cytotoxicity against human MCF10A cells after 48 hrs by SRB assay; assay type: cell-based, MCF-10A
Outline: (§1)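 5000–10,000 cells/well preincubated 24 h at 37 °C, 5% CO2, with TCA-fixed time-zero wells. Fivefold serial dilutions (100 to 0.0064 µM) and a DMSO-matched medium control, exposed 48 h. Fixed in 10% TCA for 60 min at 4 °C, stained with 0.4% SRB in 1% acetic acid, solubilized in 10 mM Tris base, read at 515–564 nm. GI50 from variable-slope sigmoidal fits; triplicates, at least two independent experiments.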

[2] = Cytotoxicity against human 184B5 cells after 48 hrs by SRB assay; assay type: cell-based; outline: as §1
MDA-MB-468 = assay: Cytotoxicity against human MDA-MB-468 cells after 48 hrs by SRB assay; assay type: functional; conditions: MDA-MB-468, 48 h; outline: as §1
MCF7 [3] = assay: Cytotoxicity against human MCF7 cells after 48 hrs by SRB assay; assay type: functional; conditions: MCF7, 48 h; outline: as §1
MCF7 [4] = assay: Cell cycle arrest in human MCF7 cells assessed as accumulation at S phase at 40 uM by flow cytometry; assay type: functional
Outline: (§2)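 MCF7 (RPMI 1640, 10% FBS, 2 mM L-glutamine) or MCF10A (mammary epithelial basal medium plus MEGM supplements) treated 24 h at 20 or 40 µM with DMSO vehicle controls. 2.0 × 10^6 cells fixed in ice-cold 70% ethanol at -20 °C, then stained 30 min at 37 °C with 100 µg/mL PI, RNase A, 0.3% NP-40 and 0.1% sodium citrate. Phase fractions taken from DNA-content histograms.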

MCF7 [5] = assay: Cell cycle arrest in human MCF7 cells assessed as accumulation at G1/G0 phase at 20 uM by flow cytometry; assay type: functional; outline: as §2
MCF7 [6] = assay: Induction of apoptosis in human MCF7 cells assessed as cell death; assay type: functional, cell-based
MCF7 [7] = assay: Induction of apoptosis in human MCF7 cells assessed as cell death at 20 uM after 24 hrs; assay type: functional
Outline: (§3)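 MCF7 cells grown in RPMI 1640 with 10% FBS and 2 mM L-glutamine at 37 °C, 5% CO2. Treated 24 h, with DMSO-only medium as negative control. 2.0 × 10⁶ cells harvested, fixed in ice-cold 70% ethanol at −20 °C, and stained 30 min at 37 °C with PI mix (100 µg/mL PI, RNase A, 0.3% NP-40, 0.1% sodium citrate). DNA content read by flow cytometry; apoptotic fraction taken from DNA histograms.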

MCF7 [8] = assay: Cell cycle arrest in human MCF7 cells assessed as accumulation at G2/M phase at 40 uM by flow cytometry; assay type: functional; outline: as §2
MCF7 [9] = assay: Cell cycle arrest in human MCF7 cells assessed as accumulation at S phase at 20 uM by flow cytometry; assay type: functional; outline: as §2
MCF7 [10] = assay: Cell cycle arrest in human MCF7 cells assessed as accumulation at G1/G0 phase at 40 uM by flow cytometry; assay type: functional; outline: as §2
MCF-10A = assay: Cell cycle arrest in human MCF10A cells assessed as decrease in at S phase at 20 uM by flow cytometry; assay type: functional, cell-based; outline: as §2
MCF7 [11] = assay: Cell cycle arrest in human MCF7 cells assessed as accumulation at G2/M phase at 20 uM by flow cytometry; assay type: functional; outline: as §2
MCF7 [12] = assay: Induction of apoptosis in human MCF7 cells assessed as cell death at 40 uM after 24 hrs; assay type: functional; outline: as §3

SMILES	GI50 at 48 h [1] [µM]	GI50 at 48 h [2] [µM]	GI50 (MDA-MB-468) [µM]	GI50 (MCF7 [3]) [µM]	other results
O=C1C(=O)N(CN2CCN(c3ccnc4cc(Cl)ccc34)CC2)c2ccccc21	45.9	71.7	37.9	48.3	–
O=C1C(=O)N(CN2CCN(c3ccnc4cc(C(F)(F)F)ccc34)CC2)c2cccc(Br)c21	37.9	49.7	52.2	66.8	–
O=C1C(=O)N(CN2CCN(c3ccnc4cc(C(F)(F)F)ccc34)CC2)c2cc(Cl)ccc21	32.8	25.2	26.1	15.8	–
O=C1C(=O)N(CN2CCN(c3ccnc4cc(Cl)ccc34)CC2)c2cccc(Br)c21	65.6	49	15.9	15.1	Activity (MCF7 [4]): 14%; Activity (MCF7 [5]): 63%; Activity (MCF7 [6]): Dose-dependent effect; Activity (MCF7 [7]): 6%; Activity (MCF7 [8]): 12%; Activity (MCF7 [9]): 18%; Activity (MCF7 [10]): 64%; Activity (MCF-10A): inactive; Activity (MCF7 [11]): 14%; Activity (MCF7 [12]): 10%
NC(=S)N/N=C1/C(=O)N(CN2CCN(c3ccnc4cc(C(F)(F)F)ccc34)CC2)c2cc(Br)ccc21	26.9	21.4	39.6	35.5	–
O=C1C(=O)N(CN2CCN(c3ccnc4cc(Cl)ccc34)CC2)c2cccc(Cl)c21	25.6	77.7	37.8	39.1	–
NC(=S)N/N=C1\C(=O)Nc2cccc(Br)c21	21.4	22.6	21.2	14.8	–
O=C1C(=O)N(CN2CCN(c3ccnc4cc(C(F)(F)F)ccc34)CC2)c2cc(Br)ccc21	24.4	21.8	24.8	28.1	–
NC(=S)N/N=C1/C(=O)N(CN2CCN(c3ccnc4cc(C(F)(F)F)ccc34)CC2)c2ccccc21	22.6	20.2	10.3	13.9	–
O=C1C(=O)N(CN2CCN(c3ccnc4cc(Cl)ccc34)CC2)c2cc(Br)ccc21	17.9	33.2	35.8	17.6	–
O=C1C(=O)N(CN2CCN(c3ccnc4cc(C(F)(F)F)ccc34)CC2)c2cccc(Cl)c21	24	47.4	28.4	16.9	–
NC(=S)/N=N/c1c(O)[nH]c2ccccc12	88.8	60.4	35.5	36.9	–
NC(=S)N/N=C1/C(=O)N(CN2CCN(c3ccnc4cc(C(F)(F)F)ccc34)CC2)c2cc(Cl)ccc21	38.8	20.1	11	24.6	–
NC(=S)N/N=C1/C(=O)N(CN2CCN(c3ccnc4cc(C(F)(F)F)ccc34)CC2)c2cccc(Br)c21	30.6	26.4	30.4	50.6	–
CCN(CC)CCCC(C)Nc1ccnc2cc(Cl)ccc12 (stereo unspecified) [CHLOROQUINE]	81.3	76.1	–	–	–
NC(=S)N/N=C1/C(=O)N(CN2CCN(c3ccnc4cc(Cl)ccc34)CC2)c2cccc(Br)c21	29.4	46.4	40.4	46.6	–
NC(=S)N/N=C1/C(=O)N(CN2CCN(c3ccnc4cc(Cl)ccc34)CC2)c2cccc(Cl)c21	19.8	20.7	57.6	57.5	–
NC(=S)N/N=C1/C(=O)N(CN2CCN(c3ccnc4cc(C(F)(F)F)ccc34)CC2)c2cccc(Cl)c21	51.7	87.8	23	21.6	Activity (MCF7 [4]): 16%; Activity (MCF7 [5]): 64%; Activity (MCF7 [7]): Active; Activity (MCF7 [8]): 11%; Activity (MCF7 [9]): 17%; Activity (MCF7 [10]): 65%; Activity (MCF-10A): inactive; Activity (MCF7 [11]): 12%; Activity (MCF7 [12]): Active
NC(=S)N/N=C1\C(=O)Nc2cc(Cl)ccc21	48.5	40.8	17.7	17.2	–
NC(=S)N/N=C1/C(=O)N(CN2CCN(c3ccnc4cc(Cl)ccc34)CC2)c2cc(Cl)ccc21	64.6	41.3	26.5	22.5	–
O=C1C(=O)N(CN2CCN(c3ccnc4cc(Cl)ccc34)CC2)c2cc(Cl)ccc21	67.8	47.5	36.6	26.1	–
NC(=S)N/N=C1/C(=O)N(CN2CCN(c3ccnc4cc(Cl)ccc34)CC2)c2ccccc21	27.7	28.8	20.6	23	–
NC(=S)N/N=C1/C(=O)N(CN2CCN(c3ccnc4cc(Cl)ccc34)CC2)c2cc(Br)ccc21	22.1	13.1	11.2	11.4	–
NC(=S)N/N=C1\C(=O)Nc2cc(Br)ccc21	32	34.9	18.6	17.9	–
O=C1C(=O)N(CN2CCN(c3ccnc4cc(C(F)(F)F)ccc34)CC2)c2ccccc21	70	43.9	15.3	34	–
NC(=S)N/N=C1\C(=O)Nc2cccc(Cl)c21	28.7	25.9	24	30.2	–
